Data on 15 compounds can be found in article PMC5955836 (ACS chemical neuroscience, 2018).

For orientation: EC50 means the midpoint of the concentration-response curve. In general, Ki refers to the dissociation constant of the complex between target and ligand, obtained from inhibition or displacement.

In assay [1] the target is T1, mMC5R (Mus musculus, UniProt P41149). Format: cell-based. The note with it: for mMC5R inverse agonist potency compared within series: fold less potent than KAF2039-9, the most potent inverse agonist; for mMC5R maximal decrease in basal activity at the plateau: sigmoidal dose-response, relative to basal.
T1 sequence (P41149 whole entry): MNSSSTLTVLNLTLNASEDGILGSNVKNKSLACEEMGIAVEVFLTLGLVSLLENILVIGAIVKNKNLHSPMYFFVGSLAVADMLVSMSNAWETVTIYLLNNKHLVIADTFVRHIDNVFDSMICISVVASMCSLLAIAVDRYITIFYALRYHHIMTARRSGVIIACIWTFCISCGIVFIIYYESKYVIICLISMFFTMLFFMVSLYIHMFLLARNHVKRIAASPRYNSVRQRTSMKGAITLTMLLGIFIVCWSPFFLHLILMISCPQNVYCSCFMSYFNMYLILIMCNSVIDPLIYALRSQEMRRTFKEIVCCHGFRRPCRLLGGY
Assay [2] concerns the target T2, mMC3R (Mus musculus, UniProt P33033). The assay is described as follows: AlphaScreen cAMP antagonist assay. It is filed as cell-based. As to conditions: for antagonist activity at the mMC3R: at the concentrations examined in this study. Background: Alpha assays give light when donor and acceptor beads are brought close together.
In assay [3] the target is T3, mMC1R (Mus musculus, UniProt Q01727). As to conditions: for mMC1R percent activation at 100 μM: no sigmoidal dose-response, relative to NDP-MSH; for agonist activity at the MC1R: up to 100 μM.
T3 sequence (Q01727 whole entry): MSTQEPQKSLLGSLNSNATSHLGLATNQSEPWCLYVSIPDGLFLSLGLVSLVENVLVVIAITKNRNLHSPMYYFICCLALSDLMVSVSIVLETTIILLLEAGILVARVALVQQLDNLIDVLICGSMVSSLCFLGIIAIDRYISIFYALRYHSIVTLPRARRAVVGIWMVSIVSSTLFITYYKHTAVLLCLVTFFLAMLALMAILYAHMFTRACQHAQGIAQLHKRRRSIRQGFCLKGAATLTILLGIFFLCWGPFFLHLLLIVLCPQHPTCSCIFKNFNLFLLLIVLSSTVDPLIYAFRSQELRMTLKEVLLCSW
The nature of assay [4]: Mouse feeding study, intrathecal injection: body weight. Format: in vivo. The note with it: male WT mice, 2 nmol, up to 72 hours post-injection. An outline of the steps:
(§1)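 Eight male WT mice, 24 weeks old, singly housed, ad libitum chow, reversed 12 h light/dark (lights off 12:00pm), 23–25°C. Crossover, non-fasting; single IT injection 2 h before lights out of 2 nmol/5 μL (20% solutol stock diluted in ddH2O) or matched vehicle; 7 days between treatments. Food and body weight at 2–72 h; two-factor repeated-measures ANOVA (drug × time).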

The next assay has as its system Male Wildtype (WT) mice. The assay is described as follows: Mouse feeding study, intrathecal injection: cumulative food intake. Format: in vivo. An outline of the steps: as §1
The target of assay [5] is mouse melanocortin-4 receptor (mouse) (UniProt P56450).
Chain of mouse melanocortin-4 receptor (mouse) (P56450 whole entry): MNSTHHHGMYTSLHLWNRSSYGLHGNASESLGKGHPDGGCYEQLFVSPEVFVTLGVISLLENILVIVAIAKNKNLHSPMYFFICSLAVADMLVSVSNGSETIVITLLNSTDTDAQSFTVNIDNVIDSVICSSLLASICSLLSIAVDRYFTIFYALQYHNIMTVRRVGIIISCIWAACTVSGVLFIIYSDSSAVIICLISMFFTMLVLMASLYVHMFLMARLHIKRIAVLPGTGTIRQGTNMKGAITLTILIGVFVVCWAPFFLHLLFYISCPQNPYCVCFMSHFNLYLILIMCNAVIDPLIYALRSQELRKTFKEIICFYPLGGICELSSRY
The target in assay [6] is mouse melanocortin-1 receptor (mouse) (UniProt Q01727).
Chain of mouse melanocortin-1 receptor (mouse) (Q01727 whole entry): as the sequence (Q01727 whole entry) above
The test system of another assay is MC1R. As to conditions: read-out: MC1R agonist EC50; cited from earlier work.
For assay [7], the target named is T2, mMC3R. As to conditions: highest concentrations of antagonist assayed; cited from earlier work.
Assay [8] concerns the target T4, mMC4R (Mus musculus, UniProt P56450). As to conditions: cited from earlier work.
Assay [9] addresses T1, mMC5R. The note with it: read-out: mMC5R Inverse Agonist EC50; previously published peptide; cited from earlier work.
Assay [10] addresses T3, mMC1R. The note with it: read-out: mMC1R Agonist EC50; previously published peptide; cited from earlier work.
Assay [11] concerns the target T2, mMC3R. The note with it: previously published peptide, cited from earlier work.
In assay [12] the target is T4, mMC4R. As to conditions: cited from earlier work. This is another data set of the same source.
Assay [13] deals with T4, mMC4R. Description: AlphaScreen cAMP antagonist assay. It is filed as cell-based.
Another assay relates to MC3R. As to conditions: unable to bind at up to this concentration; cited from earlier work.
In the next assay the test system is MC4R. The note with it: unable to bind at up to this concentration; cited from earlier work.
[14] abbreviates: Schild analysis with NDP-MSH, < 5.5 = no antagonist potency at up to 10,000 nM.

“Also recorded” adds a separate entry of the source. Where two headings read alike, the source gives them in different places. Non-standard residues stand in square brackets, D forms with d. A value given as a limit tells only on which side of the number the result lay.

T4 sequence (P56450 whole entry): as the sequence (P56450 whole entry) above
T2 sequence (P33033 whole entry): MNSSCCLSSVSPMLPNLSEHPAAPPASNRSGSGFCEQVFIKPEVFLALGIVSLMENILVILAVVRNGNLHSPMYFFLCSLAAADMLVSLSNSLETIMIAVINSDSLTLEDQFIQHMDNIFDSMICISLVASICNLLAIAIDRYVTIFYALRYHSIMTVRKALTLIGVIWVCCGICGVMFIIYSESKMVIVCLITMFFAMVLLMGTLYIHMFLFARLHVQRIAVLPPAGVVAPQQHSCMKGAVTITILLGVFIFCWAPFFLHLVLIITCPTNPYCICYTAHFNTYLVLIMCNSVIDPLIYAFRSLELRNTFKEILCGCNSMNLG

Turning to `C[C@@H]1NC(=O)[C@H](CC(N)=O)NC(=O)[C@H](Cc2ccccc2)NC(=O)[C@H](Cc2ccccc2)NC(=O)[C@H](CCCNC(=N)N)NC(=O)[C@@H]2CCCN2C(=O)[C@H]2CCCN2C(=O)[C@H](CCCCN)NC1=O` [Compound 4, c[Pro-Arg-Phe-Phe-Asn-Ala-Lys-DPro]], the “mMC5R percent decrease in receptor activity compared to basal at 100 μM” value (“mMC5R percent decrease” below) on mMC5R [1] (100 μM, no plateau) is given as −40% @ 100 μM; at mMC5R [1] (100000.0), −40%.

Turning to `C[C@@H]1NC(=O)[C@H](CC(N)=O)NC(=O)[C@H](Cc2ccccc2)NC(=O)[C@H](Cc2ccccc2)NC(=O)[C@H](CCCNC(=N)N)NC(=O)[C@@H]2CCCN2C(=O)[C@H]2CCCN2C(=O)CNC1=O` [Compound 2, c[Pro-Arg-Phe-Phe-Asn-Ala-Gly-DPro]], the “antagonist activity at the mMC3R” value at mMC3R [2] was “not observed”. In addition, the “mMC5R percent decrease” value at mMC5R [1] (100 μM, no plateau) is −25% @ 100 μM. Also, at mMC1R [3], the “mMC1R percent activation at 100 μM” value is given as 60% @ 100 μM and the “agonist activity at the MC1R” value was “partially stimulate”.

For the compound `CCCC[C@@H]1NC(=O)[C@H](C)NC(=O)[C@H](CC(N)=O)NC(=O)[C@H](Cc2ccccc2)NC(=O)[C@H](Cc2ccccc2)NC(=O)[C@H](CCCNC(=N)N)NC(=O)[C@@H]2CCCN2C(=O)[C@H]2CCCN2C1=O` [Compound 7, c[Pro-Arg-Phe-Phe-Asn-Ala-Nle-DPro]], the “mouse body weight vs vehicle” value in assay [4] is recorded as “main effect of drug”; in [4] (listed as KAF2039-7) it was “treated animals weighing more than control animals”. The “cumulative food intake vs vehicle” value with Male Wildtype (WT) mice (2 nmol IT single injection, 2 and 6 hours post-injection) is reported as “ate significantly more food”. Also, the “food intake trend vs vehicle” value in the assay on Male Wildtype (WT) mice (2 nmol IT, up to 72 hours post-injection, listed as KAF2039-7) is on record as “prolonged trend of increased food intake; also recorded: strong trend in increased food intake; also recorded: trend exhibited out until 72 hours post-injection”. Moreover, in the assay on Male Wildtype (WT) mice (2 nmol, first 72 hours post-injection), the “main effect of drug on food intake, two-factor repeated measures ANOVA” value is listed as “main effect of drug”. Besides, the “mMC5R percent decrease” value was −35% @ 100 μM on mMC5R [1] (100 μM, no plateau) and “–35%” on mMC5R [1] (100000.0).

The compound “NDP-MSH (4-Norleucine-7-D-Phenylalanine): Ac-Ser-Tyr-Ser-Nle-Glu-His-DPhe-Arg-Trp-Gly-Lys-Pro-Val-NH2 (peptide)” gave an agonist EC50, cAMP AlphaScreen, HEK293 cells stably expressing mMC4R in assay [5] of 0.35 nM.

Turning to `CC(C)C[C@@H]1NC(=O)[C@H](C)NC(=O)[C@H](CC(N)=O)NC(=O)[C@H](Cc2ccccc2)NC(=O)[C@H](Cc2ccccc2)NC(=O)[C@H](CCCNC(=N)N)NC(=O)[C@@H]2CCCN2C(=O)[C@H]2CCCN2C1=O` [Compound 6, c[Pro-Arg-Phe-Phe-Asn-Ala-Leu-DPro]], on mMC3R [2], the “antagonist activity at the mMC3R” value was “not observed”. Moreover, the “mMC5R percent decrease” value on mMC5R [1] (100 μM, no plateau) is −35% @ 100 μM.

As to “c[Pro-Arg-Phe-Phe-Asn-Ala-Trp-DPro] (peptide)”, the partial agonist: maximal percent activated, cAMP AlphaScreen, HEK293 cells in assay [6] stood at 50%.

On to “H-Tyr-c[Cys-Arg-Phe-Phe-Asn-Ala-Phe-Cys]-Tyr-OH [AGRP[109-118]]”, for which the EC50 in the assay on MC1R is 3000 nM. The “antagonist potency at the mMC3R” value in the assay with mMC3R [7] was “does not possess an antagonist potency at the mMC3R that is quantifiable”. For the same compound, the “antagonist pA2 at the mMC4R” value in the assay with mMC4R [8] is 6.8.

Turning to `C[C@@H]1NC(=O)[C@H](CC(N)=O)NC(=O)[C@H](Cc2ccccc2)NC(=O)[C@H](Cc2ccccc2)NC(=O)[C@H](CCCNC(=N)N)NC(=O)[C@@H]2CCCN2C(=O)[C@H]2CCCN2C(=O)[C@H](CCc2ccccc2)NC1=O` [Compound 11, c[Pro-Arg-Phe-Phe-Asn-Ala-hPhe-DPro]], the “mMC5R inverse agonist potency compared within series” value at mMC5R [1] was “equipotent to each other”. The “mMC5R maximal decrease in basal activity at the plateau” value (“mMC5R maximal decrease” below) on mMC5R [1] is −20%; at mMC5R [1] (listed as KAF2039-13), 20%.

“hAGRP(87-132): Human agouti-related protein fragment 87-132, antagonist of MC3R and MC4R; previously published peptide”: the EC50 in the assay with mMC5R [9] and with mMC1R [10] was > 100000 nM each time. The “mMC3R Antagonist pA2” value with mMC3R [11] is 8.9±0.2. Moreover, the Ki with mMC3R [11] (read-out: mMC3R Antagonist Ki) is 1.3 nM; in the assay with mMC4R [12] (read-out: mMC4R Antagonist Ki, previously published peptide), 0.4 nM. The “selectivity for the MC4R (vs MC3R)” value with mMC4R [12] was “equipotent”. Further, in the assay with mMC4R [12] (previously published peptide), the “mMC4R Antagonist pA2” value is 9.4±1.0.

With `C[C@@H]1NC(=O)[C@H](CC(N)=O)NC(=O)[C@H](Cc2ccccc2)NC(=O)[C@H](Cc2ccccc2)NC(=O)[C@H](CCCNC(=N)N)NC(=O)[C@@H]2CCCN2C(=O)[C@H]2CCCN2C(=O)[C@H](CC2CCCCC2)NC1=O` [Compound 10, c[Pro-Arg-Phe-Phe-Asn-Ala-Cha-DPro]], at mMC5R [1], the “mMC5R inverse agonist potency compared within series” value was 5 fold and the “mMC5R maximal decrease” value is −20%.

Regarding `C[C@@H]1NC(=O)[C@H](CC(N)=O)NC(=O)[C@H](Cc2ccccc2)NC(=O)[C@H](Cc2ccccc2)NC(=O)[C@H](CCCNC(=N)N)NC(=O)[C@@H]2CCCN2C(=O)[C@H]2CCCN2C(=O)[C@H](Cc2c[nH]c3ccccc23)NC1=O` [Compound 8, c[Pro-Arg-Phe-Phe-Asn-Ala-Trp-DPro]], on mMC5R [1], the “mMC5R inverse agonist potency compared within series” value is reported as “equipotent to each other” and the “mMC5R maximal decrease” value is reported as −20%. In addition, on mMC1R [3], the “mMC1R partial agonist maximal percent activated” value was 50%.

As to “c[Pro-Arg-Phe-Phe-Asn-Ala-Asp-DPro] (cyclo(PRFFNAD[dP]); SMILES C[C@@H]1NC(=O)[C@H](CC(N)=O)NC(=O)[C@H](Cc2ccccc2)NC(=O)[C@H](Cc2ccccc2)NC(=O)[C@H](CCCNC(=N)N)NC(=O)[C@@H]2CCCN2C(=O)[C@H]2CCCN2C(=O)[C@H](CC(=O)O)NC1=O) [Compound 5]”, the “mMC3R Antagonist pA2” value with mMC3R [2] (setting [14]) is < 5.5. The “antagonist activity at the mMC3R” value with mMC3R [2] is “not observed”. Further, the “mMC5R percent decrease” value in the assay with mMC5R [1] (100 μM, no plateau) is recorded as −25% @ 100 μM. Further, in the assay with mMC5R [1] (100 μM, no plateau, listed as Asp^7), the “mMC5R percent decrease” value is given as -25%. In the assay with mMC1R [3], the “mMC1R percent activation at 100 μM” value turned out to be 40% @ 100 μM and the “agonist activity at the MC1R” value is on record as “partially stimulate”. Moreover, in the assay with mMC4R [13] (setting [14]), the “mMC4R Antagonist pA2” value is < 5.5. Besides, the “antagonist potency at the mMC4R” value with mMC4R [13] (at the concentrations used in this study) is reported as “not measurable”.

Consider `C[C@@H]1NC(=O)[C@H](CC(N)=O)NC(=O)[C@H](Cc2ccccc2)NC(=O)[C@H](Cc2ccccc2)NC(=O)[C@H](CCCNC(=N)N)NC(=O)[C@@H]2CCCN2C(=O)[C@H]2CCCN2C(=O)[C@H](CO)NC1=O` [Compound 3, c[Pro-Arg-Phe-Phe-Asn-Ala-Ser-DPro]], for which the “mMC5R percent decrease” value at mMC5R [1] (100 μM, no plateau) is −55% @ 100 μM. The “mMC5R percent decrease” value on mMC5R [1] (100000.0) is reported as −55%. Also, at mMC1R [3], the “mMC1R percent activation at 100 μM” value worked out at 35% @ 100 μM and the “agonist activity at the MC1R” value is reported as “partially stimulate”.

`C[C@@H]1NC(=O)[C@H](CC(N)=O)NC(=O)[C@H](Cc2ccccc2)NC(=O)[C@H](Cc2ccccc2)NC(=O)[C@H](CCCNC(=N)N)NC(=O)[C@@H]2CCCN2C(=O)[C@H]2CCCN2C(=O)[C@H](Cc2ccc(O)cc2)NC1=O` [Compound 9, c[Pro-Arg-Phe-Phe-Asn-Ala-Tyr-DPro]]: at mMC5R [1] (100 μM, no plateau), the “mMC5R percent decrease” value is −40% @ 100 μM.

With “H-Ser-Arg-Phe-Phe-Asn-Ala-Phe-Ser-OH (H-SRFFNAFS-OH)”, the “binding to the MC3R” value in the assay with MC3R is > 20 µM. Further, in the assay on MC4R, the “binding to the MC4R” value was > 20 µM.
